A selection: hits, their analogues and other compounds. The true share with any hit is near 2.7%.
sdo1 growth: growth rescue of sdo1-depleted yeast, primary screen, S. cerevisiae, bone marrow failure model. S. cerevisiae sdo1-depleted JHY4D growth rescue, OD600 30 h; stronger effect = higher value; pdr5 snq2 efflux-pump mutant strain. z-score at 10 µM. 0.21% of 140,000 active;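 active means z-score above 3 at both the 24 hr and the 30 hr optical density reads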;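 further: z-score against mean and SD of all compound wells on the same plate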
RAM network inh: inhibitors of the yeast RAM network, primary screen, dse1pr::URA3 reporter, 5-FOA selection; S. cerevisiae dse1pr::URA3 reporter, 5-FOA growth OD615, 2 d; analog-sensitive cbk1-as2 kinase mutant strain; inhibition, % at 50 µM; 1.8% of 190,000 active;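 active means inhibition above a set limit, 3 SD over mean compound inhibition, cut at about 8.4% in these data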;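 further: 0% = DMSO-only wells with no growth and 100% = 10 µM 1-NA-PP1 full growth; inhibition rescues growth on 5-FOA so higher OD means more RAM inhibition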
Yeast life ext: compounds extending yeast replicative lifespan, primary screen, S. cerevisiae, OD615; S. cerevisiae growth with nicotinamide; deaD strain in restrictive glucose medium; inhibition of the nicotinamide effect, % at 10 µM; 0.68% of 130,000 active; AID 775, 2007;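 active means inhibition above a set limit, placed 3 SD over the median of all compounds, cut at about 26% in these data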;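 further: 0% = nicotinamide-treated wells and 100% = cells grown without nicotinamide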
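Measured by: optical density (absorbance) at 615 nm; System: modified budding yeast, DeaD strain; Medium: restrictive CSMM-D dextrose medium; Timing: 4 h preincubation then 48 h treatment at 30 °C.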
BB579 growth dn: growth inhibitors of yeast BB579 in restrictive medium, primary screen, yeast lifespan-shortening project, S. cerevisiae; OD615, 48 h; inhibition, % at 10 µM; 0.51% of 140,000 active; AID 804, 2007;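 active means inhibition above a set limit, 3 SD over the mean compound inhibition, cut at about 44% in these data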
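test system = yeast BB579 (DeaD) | buffer or medium = restrictive CSMM-D medium | doses = single compound dose of 10 µM, 0.25% DMSO final | times = 4 h preincubation and 48 h exposure at 30 °C | technique = culture absorbance at 615 nm | benchmarks = amphotericin B 10 µg/mL, positive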
Numbers without * were called inactive.

What do the screens show for `CCN1C(=O)C(=C/C=C/c2ccco2)C(=O)N(CC)C1=S`?
sdo1 growth: -0.97; RAM network inh: 4.1; Yeast life ext: 34.0*; BB579 growth dn: -29.7

How did O=c1[nH]c2ccccc2c(=O)n1-c1ccc(Cl)cc1Cl do in these assays?
RAM network inh: 1.3

How did Cc1nn(Cc2ccc(Cl)cc2Cl)c(Cl)c1C(=O)NC1CCCc2ccccc21 (configuration not stated) do in these assays?
sdo1 growth: -0.7; RAM network inh: 4.2; Yeast life ext: 2.8; BB579 growth dn: -21.4

Results for CC(C)(C)c1cc([N+](=O)[O-])cc(C(C)(C)C)c1O ?
RAM network inh: -0.6

How did O=C(N/N=C/c1c(O)n(CCc2ccccc2)c(=O)[nH]c1=O)c1ccncc1 do in these assays?
sdo1 growth: 0.98; RAM network inh: 3.9; Yeast life ext: 0.8; BB579 growth dn: -38.7

What do the screens show for `CN1CCC2(CC1)C(C#N)=C(N)NC(S)=C2C#N`?
sdo1 growth: 0.91; RAM network inh: 2.9; Yeast life ext: 40.0*; BB579 growth dn: -12.9

Results for CCC(=O)c1ccc(OC(=O)N(C)c2ccccc2)cc1 ?
RAM network inh: -0.1

How did Cc1cccc(OP(=O)(Oc2ccccc2)OC(c2ccccc2)C(F)(F)F)c1 (configuration not stated) do in these assays?
sdo1 growth: -0.04; RAM network inh: 1.9; Yeast life ext: 1.7; BB579 growth dn: -32.0

Results for O=C1NC(=S)N(c2ccccc2)C(=O)C1C(c1ccncc1)C1C(=O)NC(=S)N(c2ccccc2)C1=O (configuration not stated) ?
RAM network inh: 1.0

Results for O=C1NC(=S)N(Cc2ccco2)C(=O)/C1=C\c1cccs1 ?
RAM network inh: 7.8

What do the screens show for `CN(C)C=C1C(=O)N(C2CCCCC2)C(=O)N(C2CCCCC2)C1=O`?
sdo1 growth: -0.13; RAM network inh: 0.7; Yeast life ext: 39.2*; BB579 growth dn: -33.4

Results for O=C(N/N=C/c1c(O)n(CCc2ccc(F)cc2)c(=O)[nH]c1=O)c1ccncc1 ?
RAM network inh: 8.6*

What do the screens show for `Clc1ccc(COC(Cn2ccnc2)c2ccc(Cl)cc2Cl)c(Cl)c1` (configuration not stated)?
sdo1 growth: -2.29; RAM network inh: -1.0; Yeast life ext: -10.2; BB579 growth dn: 99.9*

How did Nc1cc(Cl)c2nonc2c1[N+](=O)[O-] do in these assays?
sdo1 growth: 0.18; RAM network inh: -0.1; Yeast life ext: 37.1*; BB579 growth dn: -14.1

Results for CC(C)CC(=O)NC(Oc1ccc(Cl)cc1)C(Cl)(Cl)Cl (configuration not stated) ?
sdo1 growth: -1.12; RAM network inh: 0.1; Yeast life ext: -13.1; BB579 growth dn: -6.9

What do the screens show for `CC(C)(C)C(O)C(Oc1ccc(Cl)cc1)n1cncn1` (configuration not stated)?
sdo1 growth: -2.76; RAM network inh: -0.9; Yeast life ext: -20.8; BB579 growth dn: 90.8*

Results for Cc1ccc(C(=O)O)cc1N=Nc1c(O)[nH]c(=O)[nH]c1=O ?
RAM network inh: 4.1

How did Cc1cc(/C=C2\C(=O)NC(=O)N(c3ccc(Br)cc3)C2=O)c(C)n1C do in these assays?
RAM network inh: 10.7*

How did O=S(=O)(c1ccccc1)N1CC1c1ccccc1 (configuration not stated) do in these assays?
sdo1 growth: -0.25; RAM network inh: 2.7; Yeast life ext: 6.4; BB579 growth dn: -40.2

Results for CSc1ccc(C(c2c(O)c3ccccc3oc2=O)c2c(C)n(C)n(-c3ccccc3)c2=O)cc1 (configuration not stated) ?
RAM network inh: 8.2

Results for Cc1cc(C)cc(N2C(=O)NC(=O)/C(=C\c3cccn3-c3ccc(Cl)cc3)C2=O)c1 ?
sdo1 growth: -1; RAM network inh: 5.5; Yeast life ext: -1.8; BB579 growth dn: -32.9

What do the screens show for `Cc1ccc(/C=C2\C(=O)NC(=S)N(c3ccccc3F)C2=O)s1`?
sdo1 growth: -1.64; RAM network inh: 1.5; Yeast life ext: 41.0*; BB579 growth dn: 54.6*

What do the screens show for `COc1ccccc1Cn1c(SCC(=O)C(C)(C)C)nc2cc(C(=O)N3CCC4(CC3)OCCO4)ccc2c1=O`?
RAM network inh: 11.2*

Results for Oc1ccccc1/C=N/NP(=S)(c1ccccc1)c1ccccc1 ?
RAM network inh: 8.6*

Results for Cc1ccc(S(=O)(=O)N(C)C)cc1NC(=O)C(C)[N+]12CCN(CC1)CC2 (configuration not stated) ?
RAM network inh: 2.3

How did O=C1NC(=O)N(CCC2=CCCCC2)C(=O)/C1=C\c1cccs1 do in these assays?
sdo1 growth: -0.87; RAM network inh: 4.8; Yeast life ext: 62.5*; BB579 growth dn: 1.9

What do the screens show for `COc1ccc(-n2cnc3cc(C(=O)N4CCC5(CC4)OCCO5)ccc32)cc1`?
RAM network inh: 1.1

How did COCCCN1CCN(c2nnc3n2-c2sc(Br)cc2C(c2ccccc2Cl)=NC3)CC1 do in these assays?
sdo1 growth: 1.29; RAM network inh: 0.5; Yeast life ext: 50.4*; BB579 growth dn: -25.7

Results for O=C1C=Cc2ccccc2C1=O ?
sdo1 growth: -0.55; RAM network inh: -1.2; Yeast life ext: 30.9*; BB579 growth dn: -31.6

Results for Cn1cccc1/C=C1\C(=O)NC(=O)N(CCC2=CCCCC2)C1=O ?
sdo1 growth: 0.46; RAM network inh: 4.3; Yeast life ext: 4.3; BB579 growth dn: -38.8

How did Cc1cc(/C=C2\C(=O)NC(=O)N(c3cccc(Br)c3)C2=O)c(C)n1C do in these assays?
sdo1 growth: 0.7; RAM network inh: 4.9; Yeast life ext: 3.0; BB579 growth dn: -14.9

What do the screens show for `Cc1ccc(N(C)C(=O)Oc2ccc(C(=O)c3ccc(Cl)cc3)cc2)cc1`?
sdo1 growth: -0.91; RAM network inh: 4.3; Yeast life ext: 82.4*; BB579 growth dn: -17.8

Results for C=CCN1C(=O)/C(=C/c2cccs2)C(=O)NC1=S ?
sdo1 growth: -2; RAM network inh: -0.4; Yeast life ext: -8.0; BB579 growth dn: 75.3*

How did Cn1cc(C(=O)N2CCOCC2)c2ccccc21 do in these assays?
RAM network inh: 2.1

How did CN(C)CCNC(=O)c1cccn(Cc2cc(C(F)(F)F)cc(C(F)(F)F)c2)c1=O do in these assays?
RAM network inh: -0.1

What do the screens show for `CN1C(=O)N(C)C(=O)C2(Cc3cc([N+](=O)[O-])ccc3N(C)C2)C1=O`?
RAM network inh: 0.6

Results for Cc1c(C(c2ccc(Br)cc2)c2c(O)c3ccccc3oc2=O)c(=O)n(-c2ccccc2)n1C (configuration not stated) ?
RAM network inh: 10.3*

Results for CC(C)N1C(=O)/C(=C/C=C/c2ccco2)C(=O)N(Cc2ccco2)C1=O ?
sdo1 growth: -0.6; RAM network inh: 6.4; Yeast life ext: 50.4; BB579 growth dn: -37.0

Results for Cc1ccc(/C=C2/C(=O)NC(=O)N(CCc3ccc(F)cc3)C2=O)o1 ?
sdo1 growth: -0.53; RAM network inh: 3.4; Yeast life ext: 32.4*; BB579 growth dn: -19.0
